Data set [1] relates to prostate cancer cells (C4-2, CWR22Rv1, PC-3, DU145). The data set is described as follows: Cell viability assay, AR-positive and AR-negative prostate cancer cells. The data set is classed as cell-based. To be noted: 48 h treatment. Put shortly: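 Cells were seeded in 96-well plates in multiple wells and allowed to adhere. They were then exposed for 48 h to graded concentrations of test compound, nano vehicle (Se nanoparticles without peptide) or free peptide. CCK-8 reagent was added for 2 h, then absorbance was read at 450 nm. Data were normalised to the untreated group and given as mean ± SD.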

A further data set deals with p300 (Homo sapiens, UniProt Q09472). The data set is described as follows: Immunoblotting of p300 degradation in prostate cancer cells. The data set is classed as cell-based. The settings on record: for p300 degradation in prostate cancer cells: immunoblot, 24 h. Put shortly:
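AR-positive and AR-negative prostate cancer cells were exposed for 24 h to a range of concentrations of the test compound (Se-nanoparticle-loaded peptide PROTAC). Cells were PBS-washed three times before harvest and lysates were immunoblotted for p300. Secondary antibody was applied for 1 h at room temperature, with 3 × 5 min TBST washes. Detection was by ECL chemiluminescence.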

For data set [2], the system named is prostate cancer cells (PC-3, DU145, C4-2, CWR22Rv1). The data set is described as follows: Colony formation assay. Format: cell-based. The settings on record: 20 days treatment. Put shortly:
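Cells were plated in 6-well plates and allowed to attach for 48 h. They were then treated with graded concentrations of test compound for 20 days. Wells were PBS-washed, fixed 30 min in 4% paraformaldehyde and stained 30 min with 0.1% crystal violet. Colonies were counted from images.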

In another data set the test system is CWR22Rv1 xenografts. The data set is described as follows: CWR22Rv1 xenograft mouse model. Format: in vivo, BALB/c nude mice. The method in brief: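 Thirty-five male 4-week-old BALB/c nude mice were randomised into 7 groups of 5. Each received 6 × 10⁶ 22Rv1 cells mixed 1:1 with Matrigel, injected s.c. into the right shoulder. After tumours formed, dosing was i.p. every other day for 21 days, with reference agents also at 5 mg/kg. Volume was calculated as length × width²/2. Tumours went to H&E or IHC, scored as intensity (0–3) × positive-cell percentage grade (1–4).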

A further data set has as its system PC-3 xenografts. The data set is described as follows: PC-3 xenograft mouse model. Format: in vivo, BALB/c nude mice. The method in brief: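 Twenty-five male 4-week-old BALB/c nude mice were randomised into 5 groups of 5 and received 8 × 10⁶ PC-3 cells s.c. into the right shoulder. Dosing began once tumours reached about 200 mm³, about 3 weeks later. Mice received PBS, peptide control, nano vehicle, test compound or a reference inhibitor at 5 mg/kg i.p. every other day for 18 days. Volume was calculated as length × width²/2. Tumours and organs went to H&E, Ki-67 and TUNEL staining. Mean ± SD, t-test.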

For another data set, the target named is CBP (Homo sapiens, UniProt Q92793). In words: Immunoblotting of CBP in prostate cancer cells. To be noted: immunoblot. The data set is classed as cell-based. Put shortly:
(§1)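 Drug treatment lasted 24 h unless otherwise stated. Cells were PBS-washed, lysed, and lysates spun at 13,000×g for 15 min at 4 °C, then BCA-quantified and boiled 5 min. Equal protein was run on 6–10% Tris-glycine SDS-PAGE and transferred to PVDF. Membranes were blocked 1 h in 5% milk, incubated with primary antibody (in 3% BSA/TBST) overnight at 4 °C, then secondary antibody 1 h at room temperature. Detection was by ECL.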

The subject of data set [3] is prostate cancer cells. The data set is described as follows: Wound healing and transwell invasion assays. The settings on record: wound healing 24 h and 48 h; transwell 36 h. Format: cell-based. The method in brief: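 For wound healing, confluent PC3 and DU145 monolayers were scratched with a 200 μl tip and rinsed with PBS. Test compound was added in serum-free medium, and wounds were photographed at 24 h and 48 h.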

Another data set deals with NE1.3 and H660 cells. In words: Apoptosis detection by flow cytometry. The settings on record: 24 h. Format: cell-based. Put shortly: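 NE1.3 cells were grown in medium with 10% androgen-removed FBS. H660 cells were grown in RPMI 1640 with 5% FBS, insulin, transferrin, selenite, hydrocortisone, β-estradiol and 4 mM final L-glutamine. Cells were seeded at 3 × 10⁵ cells/ml in 6-well plates and exposed for 24 h to test compound, untreated, nano vehicle or peptide controls. They were processed with an apoptosis detection kit per protocol and analysed on a FACSCalibur flow cytometer.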

The next data set relates to p53. In words: Immunoblotting of p53 and downstream proteins. The data set is classed as cell-based. The settings on record: C4-2 and CWR22Rv1 cells, 1μM. Put shortly: as §1
The test system of the next data set is C4-2 and PC-3 cells. In words: Apoptosis detection by flow cytometry. Format: cell-based, human. To be noted: high concentrations, 24 h. Put shortly: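 Cells were plated at 3 × 10⁵ cells/ml in 6-well plates. Treatment ran 24 h with test compound alongside untreated, nano vehicle and free peptide controls. Cells were harvested, stained with an apoptosis detection kit per its protocol and analysed on a FACSCalibur flow cytometer.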

Data set [4] can be described thus: Biodistribution by fluorescence imaging. Format: in vivo, mice. The settings on record: rhodamine-labeled drug, i.p., PC-3 xenograft models, 0-72 h. The method in brief: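 Tumour-bearing mice received rhodamine B-labelled test compound i.p., with injections timed to give exposures of 0, 12, 24, 48 and 72 h. Mice were then euthanised. Heart, liver, spleen, lungs and kidneys were excised and imaged at once on a small-animal in vivo fluorescence system. Distribution was scored by fluorescence intensity.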

Data set [5] relates to prostate cancer cells. In words: Cell internalization by confocal microscopy and flow cytometer. The settings on record: 500 nM rhodamine-labeled drug. Format: cell-based. The method in brief:
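C4-2 cells were incubated with 500 nM rhodamine-labelled test compound, and nuclei were stained with DAPI. Imaging was by confocal microscopy, with identical excitation wavelength and detector gain for all images.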

For data set [6], the target named is p300/MDM2 binding in 293T cells (Homo sapiens, UniProt Q00987+Q09472). The data set is described as follows: Co-immunoprecipitation of p300 and MDM2. The data set is classed as cell-based. The settings on record: 293T cells transfected with HA-p300 or Flag-MDM2. The method in brief:
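293T cells were transfected with HA-p300 or Flag-MDM2 plasmids. They were lysed 15 min on ice in IP buffer with protease and phosphatase inhibitors, then spun at 13,000×g for 15 min at 4 °C. Supernatants were incubated with anti-HA agarose beads for 12 h at 4 °C, with or without test compound. Beads were washed, boiled 5 min in loading buffer and analysed by Western blot.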

In data set [7] the target is rhodamine-labeled peptide p300 PROTAC drug. The data set is described as follows: fluorescence polarisation.

Sequence of p300 (Q09472 whole entry): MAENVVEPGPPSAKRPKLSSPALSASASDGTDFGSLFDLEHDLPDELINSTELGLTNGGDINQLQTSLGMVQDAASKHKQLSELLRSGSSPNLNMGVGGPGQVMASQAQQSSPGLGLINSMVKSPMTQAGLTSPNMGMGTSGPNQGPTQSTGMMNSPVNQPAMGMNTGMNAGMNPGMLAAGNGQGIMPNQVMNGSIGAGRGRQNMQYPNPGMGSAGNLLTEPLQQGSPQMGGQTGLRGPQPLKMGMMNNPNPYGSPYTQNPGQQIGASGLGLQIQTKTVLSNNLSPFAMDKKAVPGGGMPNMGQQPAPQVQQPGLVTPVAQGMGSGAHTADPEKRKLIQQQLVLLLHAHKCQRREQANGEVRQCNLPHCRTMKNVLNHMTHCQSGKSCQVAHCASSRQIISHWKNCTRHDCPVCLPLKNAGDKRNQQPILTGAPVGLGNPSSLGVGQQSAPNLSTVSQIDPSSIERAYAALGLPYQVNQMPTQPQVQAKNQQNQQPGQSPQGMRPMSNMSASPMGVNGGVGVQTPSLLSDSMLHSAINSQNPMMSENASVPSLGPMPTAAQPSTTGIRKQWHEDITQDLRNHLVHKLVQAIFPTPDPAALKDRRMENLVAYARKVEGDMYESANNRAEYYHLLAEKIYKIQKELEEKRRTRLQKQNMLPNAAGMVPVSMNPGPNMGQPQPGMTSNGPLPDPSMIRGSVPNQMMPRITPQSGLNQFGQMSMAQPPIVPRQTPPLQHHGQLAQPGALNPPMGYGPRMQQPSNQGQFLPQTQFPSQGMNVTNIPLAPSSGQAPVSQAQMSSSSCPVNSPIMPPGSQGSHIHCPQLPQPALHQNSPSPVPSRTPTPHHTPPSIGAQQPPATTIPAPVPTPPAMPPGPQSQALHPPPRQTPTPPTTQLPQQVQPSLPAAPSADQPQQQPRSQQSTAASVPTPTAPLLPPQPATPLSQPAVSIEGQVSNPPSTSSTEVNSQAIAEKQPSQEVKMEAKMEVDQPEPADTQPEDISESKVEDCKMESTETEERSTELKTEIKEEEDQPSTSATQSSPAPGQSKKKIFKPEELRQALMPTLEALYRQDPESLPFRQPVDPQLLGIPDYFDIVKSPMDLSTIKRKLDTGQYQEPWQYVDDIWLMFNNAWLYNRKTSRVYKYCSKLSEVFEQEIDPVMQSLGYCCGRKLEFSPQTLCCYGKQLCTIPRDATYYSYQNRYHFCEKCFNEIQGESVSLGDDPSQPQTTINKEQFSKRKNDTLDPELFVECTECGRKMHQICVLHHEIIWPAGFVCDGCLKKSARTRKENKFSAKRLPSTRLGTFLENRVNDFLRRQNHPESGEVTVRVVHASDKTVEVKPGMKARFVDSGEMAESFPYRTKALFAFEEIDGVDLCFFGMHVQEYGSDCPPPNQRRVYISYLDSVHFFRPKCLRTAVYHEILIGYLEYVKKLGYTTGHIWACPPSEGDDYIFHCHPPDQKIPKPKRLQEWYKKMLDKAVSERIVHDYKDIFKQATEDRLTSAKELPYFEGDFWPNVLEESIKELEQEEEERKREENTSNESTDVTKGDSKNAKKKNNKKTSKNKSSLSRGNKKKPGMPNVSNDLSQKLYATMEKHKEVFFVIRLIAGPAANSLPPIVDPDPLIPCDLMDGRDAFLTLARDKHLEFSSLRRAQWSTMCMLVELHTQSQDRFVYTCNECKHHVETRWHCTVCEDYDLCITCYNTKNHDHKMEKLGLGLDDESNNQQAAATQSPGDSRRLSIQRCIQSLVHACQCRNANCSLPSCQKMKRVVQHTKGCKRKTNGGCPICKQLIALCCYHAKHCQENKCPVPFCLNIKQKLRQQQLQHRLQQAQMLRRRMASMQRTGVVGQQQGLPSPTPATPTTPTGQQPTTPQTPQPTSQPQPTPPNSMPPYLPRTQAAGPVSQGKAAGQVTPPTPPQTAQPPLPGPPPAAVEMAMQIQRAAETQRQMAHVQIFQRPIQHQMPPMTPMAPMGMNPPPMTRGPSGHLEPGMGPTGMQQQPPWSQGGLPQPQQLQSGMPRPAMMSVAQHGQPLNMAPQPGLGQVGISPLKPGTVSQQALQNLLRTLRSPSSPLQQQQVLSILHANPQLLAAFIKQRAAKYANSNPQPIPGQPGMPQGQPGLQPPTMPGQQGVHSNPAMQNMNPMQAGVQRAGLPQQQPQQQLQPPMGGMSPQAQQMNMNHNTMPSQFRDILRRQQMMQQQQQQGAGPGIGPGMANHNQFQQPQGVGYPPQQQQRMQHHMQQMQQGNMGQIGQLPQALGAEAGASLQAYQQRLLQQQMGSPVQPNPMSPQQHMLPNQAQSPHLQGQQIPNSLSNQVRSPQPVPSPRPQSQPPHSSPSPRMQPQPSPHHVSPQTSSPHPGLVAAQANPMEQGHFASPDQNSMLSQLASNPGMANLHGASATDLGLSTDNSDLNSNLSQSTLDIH
Sequence of CBP (Q92793 whole entry): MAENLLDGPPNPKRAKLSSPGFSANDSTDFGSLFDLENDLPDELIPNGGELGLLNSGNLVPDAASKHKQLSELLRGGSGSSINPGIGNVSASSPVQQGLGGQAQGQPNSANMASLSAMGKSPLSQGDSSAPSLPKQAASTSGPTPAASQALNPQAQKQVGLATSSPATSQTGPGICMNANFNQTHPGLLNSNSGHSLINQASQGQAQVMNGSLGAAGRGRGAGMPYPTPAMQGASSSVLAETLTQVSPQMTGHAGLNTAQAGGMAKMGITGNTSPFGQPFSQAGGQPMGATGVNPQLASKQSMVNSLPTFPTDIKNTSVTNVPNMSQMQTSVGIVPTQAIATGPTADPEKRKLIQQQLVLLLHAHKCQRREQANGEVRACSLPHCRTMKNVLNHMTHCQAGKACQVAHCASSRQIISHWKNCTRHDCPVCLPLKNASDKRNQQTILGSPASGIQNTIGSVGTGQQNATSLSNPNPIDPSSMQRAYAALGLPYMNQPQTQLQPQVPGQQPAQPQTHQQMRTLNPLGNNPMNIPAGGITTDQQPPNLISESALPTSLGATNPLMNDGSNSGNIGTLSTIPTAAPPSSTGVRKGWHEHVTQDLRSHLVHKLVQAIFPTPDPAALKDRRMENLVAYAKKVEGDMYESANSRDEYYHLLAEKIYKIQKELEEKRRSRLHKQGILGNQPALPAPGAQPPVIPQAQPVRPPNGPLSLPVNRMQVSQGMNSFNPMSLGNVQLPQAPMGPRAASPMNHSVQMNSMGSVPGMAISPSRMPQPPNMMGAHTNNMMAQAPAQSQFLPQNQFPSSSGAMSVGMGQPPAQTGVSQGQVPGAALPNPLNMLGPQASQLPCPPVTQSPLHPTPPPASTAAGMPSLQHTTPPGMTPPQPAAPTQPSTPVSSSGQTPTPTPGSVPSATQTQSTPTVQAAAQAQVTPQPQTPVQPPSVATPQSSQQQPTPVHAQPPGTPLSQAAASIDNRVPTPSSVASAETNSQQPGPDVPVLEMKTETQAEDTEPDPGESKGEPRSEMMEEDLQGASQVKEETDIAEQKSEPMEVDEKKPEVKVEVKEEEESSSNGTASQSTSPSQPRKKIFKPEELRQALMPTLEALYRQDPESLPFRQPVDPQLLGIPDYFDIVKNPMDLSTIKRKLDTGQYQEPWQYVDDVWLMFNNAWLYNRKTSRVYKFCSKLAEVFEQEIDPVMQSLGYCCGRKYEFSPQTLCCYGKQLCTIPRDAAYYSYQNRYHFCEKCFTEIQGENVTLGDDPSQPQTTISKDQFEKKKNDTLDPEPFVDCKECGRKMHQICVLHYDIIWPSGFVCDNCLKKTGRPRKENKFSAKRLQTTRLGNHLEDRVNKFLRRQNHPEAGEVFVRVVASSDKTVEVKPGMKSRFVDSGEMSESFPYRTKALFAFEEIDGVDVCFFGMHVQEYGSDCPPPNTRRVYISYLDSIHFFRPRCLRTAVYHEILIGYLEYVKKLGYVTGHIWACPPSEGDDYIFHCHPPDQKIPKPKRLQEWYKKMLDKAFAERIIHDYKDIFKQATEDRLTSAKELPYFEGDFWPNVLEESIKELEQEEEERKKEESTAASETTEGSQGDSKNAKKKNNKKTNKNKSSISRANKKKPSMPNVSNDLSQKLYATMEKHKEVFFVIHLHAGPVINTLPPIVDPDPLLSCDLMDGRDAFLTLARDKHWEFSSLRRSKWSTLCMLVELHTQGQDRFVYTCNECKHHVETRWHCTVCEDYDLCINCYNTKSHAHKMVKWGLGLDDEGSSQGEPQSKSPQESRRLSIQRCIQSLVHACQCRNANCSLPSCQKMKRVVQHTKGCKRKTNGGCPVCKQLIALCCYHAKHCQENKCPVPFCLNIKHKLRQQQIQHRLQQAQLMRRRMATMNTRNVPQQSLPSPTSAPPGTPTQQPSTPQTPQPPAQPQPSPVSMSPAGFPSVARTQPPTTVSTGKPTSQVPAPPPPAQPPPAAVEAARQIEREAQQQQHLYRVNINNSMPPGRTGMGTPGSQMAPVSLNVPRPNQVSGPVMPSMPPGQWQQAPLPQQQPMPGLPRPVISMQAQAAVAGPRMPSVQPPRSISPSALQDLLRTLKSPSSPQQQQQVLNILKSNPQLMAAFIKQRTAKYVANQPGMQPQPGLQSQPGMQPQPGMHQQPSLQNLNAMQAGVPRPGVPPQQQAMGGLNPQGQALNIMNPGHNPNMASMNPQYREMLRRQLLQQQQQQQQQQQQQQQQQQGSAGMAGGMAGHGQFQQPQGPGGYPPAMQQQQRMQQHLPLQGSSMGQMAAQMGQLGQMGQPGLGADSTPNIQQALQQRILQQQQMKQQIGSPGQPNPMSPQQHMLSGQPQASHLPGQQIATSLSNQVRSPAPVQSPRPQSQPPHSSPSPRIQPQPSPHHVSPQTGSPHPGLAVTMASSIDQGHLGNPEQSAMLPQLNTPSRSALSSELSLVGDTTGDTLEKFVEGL

Turning to “CPWIWDGDNKDDNSTDGGGSGGGTSFEQFWAWLWP [free peptide control]”, the “Toxicity in prostate cancer cells (cell viability)” value in data set [1] is given as “no toxicity”.
As for “CPWIWDGDNKDDNSTDGGGSGGGTSFEQFWAWLWP [p300 PROTAC drug]”, the “Concentration eliminating the p300 protein” value at p300 (different prostate cancer cell lines) is given as “under 1 μM”. Also, on p300, the “p300 degradation in prostate cancer cells” value is “effectively degraded p300”. Also, in [2], the Colony formation entry was “effectively inhibited colony formation”. For the same substance, the “Effect on CWR22Rv1 tumor growth” value in the data set with CWR22Rv1 xenografts (5 mg/kg i.p. every other day for 21 days, n = 5 per group) was “significant efficacy in vivo”. The “IHC of CWR22Rv1 tumors (p300, AR, Ki-67, TUNEL)” value in the data set on CWR22Rv1 xenografts (5 mg/kg i.p., n = 5) is “effectively degraded the p300, AR and Ki-67, and effectively induced the increase of tumor apoptosis”. The “Efficacy relative to comparator drugs, CWR22Rv1 model” value in the data set with CWR22Rv1 xenografts (all at 5 mg/kg i.p. every other day) was “better efficacy compared with I-CBP112, dCBP-1, and JQAD1”. Also, the “Effect on PC-3 tumor growth” value in the data set on PC-3 xenografts (5 mg/kg i.p. every 2 days for 18 days, n = 5 per group) is given as “significant efficacy in vivo”. Moreover, the “Efficacy relative to I-CBP112, PC-3 model” value with PC-3 xenografts (same dose, 5 mg/kg) was “better efficacy compared to small molecular p300/CBP inhibitor I-CBP112 at the same dose”. Further, at CBP, the “Reduction of CBP in prostate cancer cells” value is “notably weaker compared to its effect on p300”. Also, in the data set with prostate cancer cells [3], the Migration and invasion result was “effectively inhibit the migration and invasion”. Moreover, in the data set with NE1.3 and H660 cells, the “Apoptosis induction, NEPC cells” value was “effectively induced apoptosis”. The “Protein level of p53 and downstream proteins” value in the data set with p53 is “effectively increased the protein level of p53 and its downstream proteins”. For the same substance, the “Apoptosis induction, AR-positive and AR-negative cell lines” value with C4-2 and PC-3 cells is listed as “effectively induced apoptosis”. In addition, the Biodistribution entry in data set [4] is listed as “accumulated within the tumor”. Besides, in the data set with prostate cancer cells [5], the Cell internalization entry was “internalization of the p300 PROTAC drug in a time-dependent manner”. The “Binding of p300 to MDM2 in presence of drug” value in data set [6] is reported as “significantly enhanced”.
JQAD1 [reference compound]: at p300, the “p300 degradation in prostate cancer cells” value is “poor performance”.
For “MDM2 N-terminal domain (domain or fragment)”, in data set [7], the Kd stood at 0.101 µM.
Substance p300 CH1 domain (domain or fragment) showed a dissociation constant Kd in data set [7] of 0.0783 µM.

The record behind these values is publication PMC11261775 (eBioMedicine, 2024).
